Rows were chosen to be rich in hits. Some 2.3% of all compounds tested hit in one or more screens of this group.
TRPC4 agonist: activators of mouse TRPC4 channel, primary screen, Fluo4 calcium, HEK293 TRPC4beta/mu-opioid cells | 310,000 tested, 0.49% active | Fluo4 calcium fluorescence; active compounds read high | Short transient receptor potential channel 4 (Mus musculus), Q9QUQ5 | B-score at 10 µM;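 active = B-score above 5 SD of library B-scores, and initial fluorescence ratio not above library mean plus 5 SD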;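 note: positive B-score marks a calcium rise read as TRPC4 activation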
Target sequence (Q9QUQ5 whole entry, looked up): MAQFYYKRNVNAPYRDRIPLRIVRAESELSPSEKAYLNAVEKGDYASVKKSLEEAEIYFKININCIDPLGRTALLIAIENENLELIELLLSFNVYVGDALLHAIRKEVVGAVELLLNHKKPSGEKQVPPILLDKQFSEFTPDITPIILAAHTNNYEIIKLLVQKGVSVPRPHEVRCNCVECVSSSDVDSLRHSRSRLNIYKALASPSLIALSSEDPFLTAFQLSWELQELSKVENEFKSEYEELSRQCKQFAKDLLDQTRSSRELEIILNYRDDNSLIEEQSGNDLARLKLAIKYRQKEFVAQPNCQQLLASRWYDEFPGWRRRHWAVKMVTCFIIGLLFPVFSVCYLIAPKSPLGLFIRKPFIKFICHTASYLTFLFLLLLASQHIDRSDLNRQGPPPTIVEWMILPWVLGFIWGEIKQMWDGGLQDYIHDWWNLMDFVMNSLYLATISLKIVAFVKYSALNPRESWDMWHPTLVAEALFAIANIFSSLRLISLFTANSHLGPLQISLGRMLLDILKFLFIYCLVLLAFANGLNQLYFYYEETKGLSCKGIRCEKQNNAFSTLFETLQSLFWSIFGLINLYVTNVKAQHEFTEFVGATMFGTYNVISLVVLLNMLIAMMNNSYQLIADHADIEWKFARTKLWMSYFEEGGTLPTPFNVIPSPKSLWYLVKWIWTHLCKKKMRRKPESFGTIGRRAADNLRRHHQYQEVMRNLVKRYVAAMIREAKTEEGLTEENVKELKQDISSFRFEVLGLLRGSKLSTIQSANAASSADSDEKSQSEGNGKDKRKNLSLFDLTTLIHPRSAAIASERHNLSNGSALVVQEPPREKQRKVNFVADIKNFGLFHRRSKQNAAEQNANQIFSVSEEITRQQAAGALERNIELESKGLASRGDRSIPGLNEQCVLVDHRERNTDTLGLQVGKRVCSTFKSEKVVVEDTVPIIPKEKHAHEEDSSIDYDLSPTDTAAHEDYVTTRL
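system = HEK293 cells stably co-expressing mouse TRPC4beta and mu-opioid receptor | schedule = Fluo4 dye loading 45 min at room temperature, 110 s recording | measure = B-scored integrated calcium fluorescence ratio | signal = Fluo4 calcium-sensitive dye fluorescence, kinetic, 1 Hz baseline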
TRPC6 activator: mouse TRPC6 channel activators, primary screen, cell-based, HEK293, membrane potential dye | Short transient receptor potential channel 6 (Mus musculus), Q61143 | AID 2550, 2010 | B-score at 10 µM | 310,000 tested, 0.13% active | HEK293-TRPC6 membrane potential dye fluorescence; active compounds read high;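 active = B-score of the integrated fluorescence ratio above library mean plus 3 SD, and starting fluorescence ratio within library mean plus 5 SD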;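 note: higher score means more depolarization so channel activation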
TRPC4 potent: positive allosteric modulators of TRPC4, primary screen, cell-based, mouse TRPC4beta, HEK293 mu-opioid, Fluo-4 calcium. DAMGO EC20, Fluo-4 Ca2+ flux; active compounds read high. Short transient receptor potential channel 4 (Mus musculus), Q9QUQ5. 310,000 tested, 0.42% active. B-score at 10 µM;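 active = B-score of calcium response area above 5 SD of library B-scores, with initial fluorescence ratio within 5 SD of library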
TRPC4 inh: inhibitors of mouse TRPC4 channel, primary screen, Fluo4 calcium, HEK293 TRPC4beta/mu-opioid cells. Short transient receptor potential channel 4 (Mus musculus), Q9QUQ5. DAMGO-evoked Fluo4 calcium flux; active compounds read low. B-score at 10 µM. 300,000 tested, 0.39% active;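 active = B-score over 3 SD under the library average, no early fluorescence shift, positive overall ratio signal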
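Material: HEK293 cells with stable TRPC4beta plus mu-opioid receptor expression / Probe or stimulus: DAMGO in two steps, submaximal then maximal / Compound: single concentration per test compound / Technique: kinetic Fluo4 fluorescence imaging of calcium influx / Read-out: per-well B score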
DNA FID counter: compounds displacing fluorescent DNA intercalator, primary screen, artefact control for HCV NS3 helicase inhibitor project, biochemical, FID fluorescence; DNA fluorescent intercalator displacement; inhibition, % at 7.9 µM; 290,000 tested, 0.17% active; in the data active = inhibition above about 37%;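 note: higher means more ethidium bromide displaced from hairpin DNA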
TRPC6 inh: mouse TRPC6 channel inhibitors, primary screen, cell-based, HEK293, membrane potential dye | Short transient receptor potential channel 6 (Mus musculus), Q61143 | B-score at 10 µM | 310,000 tested, 1.1% active | ACh-evoked depolarization; active compounds read low;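 active = B-score under library mean minus 3 SD, initial fluorescence not abnormally high, positive integrated signal ratio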;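 note: B-score derived from integrated fluorescence ratio over the kinetic read; more negative B-score means stronger inhibition of depolarization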
Large screens that a line does not name were inactive.

Cc1ccccc1Nc1nc(N)nc(COC(=O)[C@@H](NC(=O)c2ccccc2Cl)C(C)C)n1	none (no result: DNA FID counter)
CN1CCN(S(=O)(=O)c2cc(Cl)c(Cl)cc2Cl)CC1	TRPC4 agonist 51
O=C(NCCc1ccccc1)c1cnc2ccccc2n1	TRPC4 potent 16
CN(C)c1ccc(NC(=O)CSc2nnc(-c3ccco3)c(-c3ccco3)n2)cc1	TRPC6 inh -5
CCC(CC)c1nnc(NC(=O)c2c(C)nn(Cc3ccccc3Cl)c2C)s1	TRPC4 potent 21
COC(=O)c1cccc2c1-c1ccccc1/C2=N/O	TRPC4 inh -7
Cc1ccc(CNC(=O)c2cnc3ccccc3n2)cc1	none
COc1ccc(OCCCC(=O)OC(C)C(=O)Nc2ccc(S(N)(=O)=O)cc2)cc1 (configuration not stated)	none (no result: DNA FID counter)
CCCC12CN3CC(CCC)(CN(C1)C3c1ccco1)C2=O (configuration not stated)	none
COc1ccc(Nc2cc(C(=O)NCCCN3CCN(C)CC3)c3ccccc3n2)cc1	DNA FID counter 41
N#C/C(=C(/O)CCl)c1nc2c(s1)CCc1ccccc1-2	none
CN1CCN(c2nc(Nc3ccc(F)cc3)nc(Nc3ccc(F)cc3)n2)CC1	none
CC1(C)NC(=O)N(CCOCCOc2ccc3ccccc3c2Br)C1=O	TRPC4 potent 13
NC(=S)NN=C1c2cc(OCCN3CCOCC3)ccc2-c2ccc(OCCN3CCOCC3)cc21	DNA FID counter 54
CCCNc1c(NC(=O)C2CCC(C)CC2)c(=O)oc2ccccc12 (configuration not stated)	none
CCCCC(=O)N(c1ccc(C(=O)O)cc1)c1nc(-c2ccc(Cl)cc2)c(CC)s1	TRPC4 inh -6
Cc1cccn2c(=O)c3cc(C(=O)NC4CCCC4)n(C)c3nc12	none
O=C(CN1CCCCC1)N1c2ccccc2Oc2ccccc21	TRPC4 inh -5
COc1ccc(/C=N/NC(=O)c2ccc(F)cc2)cc1CN1CCc2cc(OC)c(OC)cc2C1C (configuration not stated)	TRPC4 inh -6
O=C(NCCc1ccccn1)C(F)(F)C(F)(F)C(F)(F)C(F)(F)C(F)(F)C(F)(F)C(F)(F)C(F)F	TRPC4 agonist 165
Oc1c(CN2CCc3ccccc3C2)cc(Cl)c2cccnc12	TRPC4 agonist 69
CCOc1ccccc1O[C@H](c1ccccc1)[C@H]1CNCCO1	TRPC4 agonist 161 (no result: DNA FID counter)
O=C(NCCCN1CCN(c2cccc(Cl)c2)CC1)C1CCC(=O)N1Cc1ccccc1Cl (configuration not stated)	TRPC4 inh -6
COc1ccc(CSC2=NCCN2)cc1Cl	TRPC4 potent 10
COc1ccccc1NC(=O)CSc1nnnn1-c1ccccc1F	TRPC4 agonist 73
Cc1cccc2c1-c1sc(C(=O)NCCCN3CCCC(C)C3)cc1CO2 (configuration not stated)	TRPC4 agonist 48
O=[N+]([O-])c1cc(N=Nc2ccc3ccccc3c2)ccc1O	none
COc1ccccc1CCC(=O)N(C)CC(=O)Nc1ccc(Cl)c(C(F)(F)F)c1	none
COc1ccc(S(=O)(=O)N2CCCCC2)cc1NC(=O)C1CSC2(C)CCC(=O)N12 (configuration not stated)	none
CC(C)CCN1CCN(Cc2cccc3nonc23)CC1CCO (configuration not stated)	none
Cc1ccc(/C=C2\C(=N)N3N=C(CC(=O)N4CCCCC4)SC3=NC2=O)cc1	none
COc1ccccc1NC(=O)CN1CCN(CC(=O)Nc2ccc(C)c(F)c2)CC1	none
Clc1ccc(CN2C3=NCCN3c3ccccc32)cc1	TRPC4 inh -6
Cc1cccc(C)c1NC(=O)CNC(=O)C(Cc1ccccc1)NC(=O)c1ccccc1 (configuration not stated)	none
CC(C)(C)c1ccc(C(=O)NC(=S)NNC(=O)COc2ccccc2)cc1	TRPC4 agonist 72, TRPC4 inh -6
COC(=O)CCC(C)N1CCC(Oc2ccc(C(=O)NCc3ccccn3)cc2)CC1 (configuration not stated)	none
CCn1cc(S(=O)(=O)Nc2cc(C(=O)OC)ccc2C)cn1	none
CCCCNc1c(-c2ccc(SC(C)CC)c(OC)c2)nc2ccc(C)cn12 (configuration not stated)	TRPC4 inh -6 (no result: DNA FID counter)
CCNS(=O)(=O)c1ccc(Br)c(OC)c1	TRPC4 inh -6
C=CCc1ccc(OCC(O)CN2CCN(Cc3ccc(Cl)cc3)CC2)c(OC)c1 (configuration not stated)	TRPC4 potent 10
O=[N+]([O-])c1ccc2[nH]nc(-c3ccccc3)c2c1	TRPC4 inh -6
CC1(C)NC(=O)N(CCCCOc2ccc3ccccc3c2Cl)C1=O	none
O=[N+]([O-])c1ccc(N2CCN(CCO)CC2)cc1Sc1ccccn1	none
Cc1cc(C)c(S(=O)(=O)N2CCN(CCO)CC2)c(C)c1	none
CN(C)C(=O)N1CCC(C(=O)NCc2ccccc2Cl)CC1	none
Cc1ccc(C(=O)NNC(=O)C2CSC3(C)CCC(=O)N23)cc1 (configuration not stated)	TRPC4 potent 24 (no result: DNA FID counter)
COc1ccc(-n2cc(CNCCc3ncc(C)[nH]3)c(-c3ccccc3Cl)n2)cc1	TRPC4 agonist 148
CC(C)Oc1ccc(S(=O)(=O)N2CCCCC2)cc1NC(=O)C1CSC2(C)CCC(=O)N12 (configuration not stated)	none (no result: DNA FID counter)
CCCCn1c(=N)n(CC(O)COc2ccc(C)cc2)c2ccccc21 (configuration not stated)	DNA FID counter 41
COc1ccc(N(C)C(=O)Cc2c(C(=O)O)n(C)c3ccccc23)c(OC)c1	none
Cn1c(SCC(=O)Nc2ccc(NC(=O)c3cccc(F)c3)cc2)nnc1-c1ccncc1	none
O=C(COC(=O)CNC(=O)c1ccc(Cl)cc1Cl)NC1CCCCC1	none
Cc1ccc(-c2cc(C(=O)N3CCCCC3)c3ccccc3n2)cc1C	none
COc1ccc(N2CCN(CCCNC(=O)c3ccc(CS(=O)(=O)c4ccc(OC)cc4)o3)CC2)cc1	TRPC4 inh -6
Cc1ccc(C)c(NC(=O)CC(NCCCN2CCOCC2)C(=O)O)c1 (configuration not stated)	none (no result: TRPC4 agonist, TRPC6 activator, TRPC4 potent, TRPC4 inh, TRPC6 inh)
O=C(Nc1ccc2ccccc2c1)c1ccc(Cl)cc1Cl	none
Cc1ccc(OCCCCCN2CCOCC2)cc1	none
COc1ccc(/C=N/NC(=O)c2ccc(C)cc2)cc1CN1CCN(c2ccc(F)cc2)CC1	none
